High-throughput results deposited in PubChem BioAssay by several laboratories.
This is a sample that favours compounds with a hit; in the whole collection about 1.6% have one here.
Diaph inh CS: diaphorase inhibition or chemical oxidation counter-screen. diaphorase resazurin-to-resorufin fluorescence, NADH, 16 min; bacterial (C. kluyveri) enzyme, not human. inhibition, % at 20 µM. AID 1217. hit rate 0.69% among 190,000;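 active = primary screen inhibition at 20 µM above a set limit, cut at about 50% in these data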;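 note: plate controls were DMSO with full reaction for no effect and wells lacking NADH for full effect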
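Assay system: diaphorase enzyme from Clostridium kluyveri. Quantity: enzyme working solution with 0.14 U/mL diaphorase. Schedule: reaction incubation of 16 min at room temperature. Technique: resorufin fluorescence, excitation 544 nm, emission 590 nm. Controls: No-NADH positive control and DMSO neutral control.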
Diaph act CS: activates diaphorase or chemically reduces, flagging diaphorase assay artifacts; Diaphorase/resazurin coupled assay, resorufin fluorescence, 16 min; hits give high values; 1 = vehicle wells, 0 = NADH-free wells; activation factor at 20 µM; hit rate 0.005% among 190,000;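 active = diaphorase activity raised at least twofold by the compound at 20 µM; inactive = activation factor below 2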
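System – purified diaphorase enzyme from Clostridium kluyveri · Input – enzyme 0.07 U/mL final · Also added – final NADH 0.114 mM, resazurin 0.1 mM · Measured by – fluorescence of resorufin, 544 nm excitation, 590 nm emission · Timing – 16 min enzyme reaction, ambient temperature · Measure – resorufin increase flagging diaphorase activators or reducers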
NCF1 inh: blocks human p47phox regulatory protein of NADPH oxidases; p47phox/p22phox peptide binding, fluorescence polarization, 2 h; inhibition, % at 24.7 µM; hit rate 0.53% among 220,000;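 active = inhibition above about 30%, limit read from the data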;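 note: 0% = p47phox with labelled peptide and 100% = labelled peptide alone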
ABCG2 block: human ABCG2 inhibition, ABCB1 as counter-screen; Q9UNQ0; IgMXP3 cells, JC-1 efflux, flow cytometry; inhibition, % at 6.6 µM; hit rate 0.1% among 190,000; AID 1325;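 active = inhibition above 80%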;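 note: 0% = DMSO and 100% = nicardipine control wells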
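Assay system – ABCG2 IgMXP3 and barcoded ABCB1 CCRF-Adr cell mix · Input – 3 million cells/mL in well · Reagent – JC-1 fluorescent substrate · Compound – single test compound dose, 6.6 µM final · Timing – 10 min exposure at 25 °C with rotation, no wash · Detection – flow cytometry of retained JC-1 fluorescence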
HMGR II inh: inhibitors of class II HMG-CoA reductase from Enterococcus faecalis; purified E. faecalis HMGR, NADPH absorbance 340 nm kinetic; inhibition, % at 10 µM; hit rate 0.41% among 190,000;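 active = inhibition above a set limit, the median over all tested compounds plus 3 SD, cut at about 9.5% in these data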;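 note: enzyme runs in reverse so mevalonate oxidation gives rising NADPH absorbance; 0% = complete reaction with DMSO and 100% = background rate lacking mevalonate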
ABCB1 block: human ABCB1 inhibition, ABCG2 as counter-screen; P08183; AID 1326; inhibition, % at 6.6 µM; CCRF-Adr cells, JC-1 efflux, flow cytometry; hit rate 0.067% among 190,000; in the data active = inhibition above about 40%;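 note: 0% = vehicle and 100% = reference inhibitor; higher value means more JC-1 retained so stronger ABCB1 efflux block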
Target sequence (P08183 whole entry, looked up): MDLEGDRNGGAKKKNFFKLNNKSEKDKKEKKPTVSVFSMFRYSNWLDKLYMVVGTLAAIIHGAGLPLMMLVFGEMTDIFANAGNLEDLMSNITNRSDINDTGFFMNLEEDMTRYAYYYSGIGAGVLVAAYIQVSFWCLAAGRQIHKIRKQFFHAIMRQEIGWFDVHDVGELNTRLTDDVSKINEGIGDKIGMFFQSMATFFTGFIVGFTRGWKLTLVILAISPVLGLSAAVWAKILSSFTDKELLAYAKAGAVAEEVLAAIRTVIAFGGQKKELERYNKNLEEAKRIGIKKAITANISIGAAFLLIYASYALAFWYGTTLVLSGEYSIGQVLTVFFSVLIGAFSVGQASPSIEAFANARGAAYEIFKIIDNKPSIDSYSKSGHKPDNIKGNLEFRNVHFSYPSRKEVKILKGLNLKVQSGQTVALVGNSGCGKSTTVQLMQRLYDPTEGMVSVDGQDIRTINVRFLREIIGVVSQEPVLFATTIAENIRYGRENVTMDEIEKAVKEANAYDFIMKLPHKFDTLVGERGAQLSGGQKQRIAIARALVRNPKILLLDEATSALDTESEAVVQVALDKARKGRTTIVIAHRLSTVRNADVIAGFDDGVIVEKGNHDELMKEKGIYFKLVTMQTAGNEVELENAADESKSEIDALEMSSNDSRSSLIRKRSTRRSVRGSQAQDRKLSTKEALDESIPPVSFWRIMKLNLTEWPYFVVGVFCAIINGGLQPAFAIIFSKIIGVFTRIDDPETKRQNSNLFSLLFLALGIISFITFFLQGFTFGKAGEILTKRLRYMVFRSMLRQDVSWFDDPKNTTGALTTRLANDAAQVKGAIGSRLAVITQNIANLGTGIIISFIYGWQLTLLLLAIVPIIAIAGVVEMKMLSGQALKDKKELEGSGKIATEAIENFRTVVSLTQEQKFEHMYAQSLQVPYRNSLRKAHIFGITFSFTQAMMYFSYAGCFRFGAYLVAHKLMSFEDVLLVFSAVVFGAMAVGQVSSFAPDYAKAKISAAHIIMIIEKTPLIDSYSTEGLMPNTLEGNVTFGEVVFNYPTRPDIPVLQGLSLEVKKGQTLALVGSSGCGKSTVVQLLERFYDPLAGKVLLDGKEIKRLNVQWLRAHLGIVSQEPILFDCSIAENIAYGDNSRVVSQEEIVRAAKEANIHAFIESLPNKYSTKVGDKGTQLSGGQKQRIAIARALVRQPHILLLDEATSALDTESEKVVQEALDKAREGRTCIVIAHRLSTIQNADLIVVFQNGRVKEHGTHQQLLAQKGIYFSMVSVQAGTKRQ
Numbers without * were called inactive; . = no result shown.

SMILES	Diaph inh CS	Diaph act CS	NCF1 inh	ABCG2 block	HMGR II inh	ABCB1 block
CCCc1nnc(NC(=O)CCC(=O)N2CCC3(CC2)OCCO3)s1	.	.	-2.2	.	.	.
CN1CCN(/N=C/c2c(O)n(CCC3=CCCCC3)c(=S)[nH]c2=O)CC1	.	.	-105.5	.	.	.
CC(=O)c1ccc2c(c1)C1C(Cl)C(Sc3ccccc3[N+](=O)[O-])CC1C(C(=O)O)N2 (configuration not stated)	66.3*	0.3	17.2	-9.5	-1.2	-2.0
COc1cccc(-n2c(/C=C/c3ccc(O)c(O)c3)nc3ccccc3c2=O)c1	69.1*	0.3	-17.7	1.4	-1.0	0.0
Cc1ccc(-n2c(O)c(/C=N/c3ncc(Br)cc3Br)c(=O)[nH]c2=O)cc1	23.0	0.8	18.4	7.1	10.0*	1.4
CCN(CC)c1ccc(/C=C2/C(=O)NC(=O)N(Cc3ccco3)C2=O)cc1	17.4	0.8	167.8*	-22.8	-6.8	-0.7
COC(=O)C1=Nc2ccccc2/C1=C\c1c(O)n(C)c(=O)n(C)c1=O	.	.	-30.0	.	.	.
CN1CCN(c2nc3ccccc3o2)CC1	.	.	-0.8	.	.	.
Oc1ccc(/C=N/NP(=S)(c2ccccc2)c2ccccc2)cc1O	58.1*	0.4	-4.5	-0.6	-4.6	-0.2
COc1ccccc1N(CC(=O)NC1CCCC1)C(=O)c1cnn(C(C)C)c1	15.3	0.8	-19.4	2.2	-8.3	1.0
COc1ccc(CCNC(=O)c2c(N)n(CCN3CCOCC3)c3nc4ccccc4nc23)cc1OC	51.0*	0.5	-5.9	53.1	-2.6	29.3
OC(c1ccc(F)cc1)(c1ccc(F)cc1)[C@@H]1CCCN1	20.5	0.8	43.4*	2.6	-0.6	0.7
c1ccc(-c2ccc(-c3n(-c4ccccn4)c4ccccc4[n+]3-c3ccccn3)cc2)cc1	18.3	0.8	34.2*	10.0	-4.3	2.0
CC(=O)c1c(C)n(Cc2ccccc2)c2ccc(O)cc12	.	.	-1.1	.	.	.
CC(NCc1ccc(Cl)c(Cl)c1)C(O)c1ccccc1 (configuration not stated)	6.0	0.9	-10.2	0.9	-4.3	0.4
CCCCC/C(=N\O)c1c[nH]c2ccccc12	17.5	0.8	-20.0	2.2	-7.5	0.4
CC(=O)c1c(C)n(C2CCCCC2)c2ccc(O)cc12	50.5*	0.5	5.1	0.6	2.3	0.3
O=C(c1ccc(Cl)cc1)C1CCCN(Cc2ccc3nonc3c2)C1 (configuration not stated)	8.1	0.9	47.8*	6.6	0.0	0.8
CN(C)c1ccc(/C=C2/C(=O)NC(=O)N(Cc3ccco3)C2=O)cc1	9.6	0.9	77.6*	-4.8	-6.4	-0.6
O=C(c1cc(F)ccc1F)C1CCCN(CCCc2ccccc2)C1 (configuration not stated)	17.4	0.8	-3.4	0.8	9.6*	1.0
CC(C)NC(C)C(=O)C12CC3CC(CC(C3)C1)C2 (configuration not stated)	4.9	1	0.1	14.1	-3.9	1.4
CN(C)CC1CSCCC1(O)c1ccc(C(F)(F)F)cc1 (configuration not stated)	5.9	0.9	-13.0	7.5	-8.4	0.4
CCN(CC)c1ccc(/C=C2\C(=O)NC(=O)N(CC3CCCO3)C2=O)cc1 (configuration not stated)	16.9	0.8	-115.7	-4.1	-1.1	0.0
Oc1c(Br)cc(Br)cc1Oc1ccc(Br)cc1Br	16.8	0.8	-4.3	12.6	-2.5	0.7
Cc1c(Cl)cccc1NC(=S)N1CC2CC(C1)c1cccc(=O)n1C2 (configuration not stated)	-1.2	1	-26.0	13.8	-4.5	18.2
SMILES	Diaph inh CS	Diaph act CS	NCF1 inh	ABCG2 block	HMGR II inh	ABCB1 block
O=C(O)[C@H]1C[C@@H]1[C@H](NP(=O)(c1ccccc1)c1ccccc1)c1ccccc1	1.5	1	-0.2	16.8	-9.2	3.2
COc1ccccc1N(CC(=O)NC1CCCCC1)C(=O)c1cnn(C(C)C)c1	13.3	0.9	33.1*	6.1	-3.7	1.2
N#CCCn1cc(C(=O)Nc2ccc([N+](=O)[O-])cc2)c(-c2ccc3c(c2)OCCO3)n1	14.1	0.9	-14.8	40.2	-8.2	-0.7
O=C1NC(=O)N(c2ccc(F)cc2)C(=O)/C1=C/c1ccc(N2CCOCC2)cc1	15.1	0.8	-13.2	0.7	-1.9	0.1
CSc1nc(N2CCN(C)CC2)c2ccccc2n1	56.8*	0.4	2.8	21.3	-0.9	2.1
COc1ccc(CN2C(=O)NC(=O)/C(=C\c3ccco3)C2=O)cc1	14.2	0.9	-27.0	-1.2	11.6*	-0.5
CCOc1cccc(OCC)c2c(C)[n+](CC3CCCO3)c(C)c1-2 (configuration not stated)	31.4	0.7	15.9	-2.4	1.1	-2.4
O=C1C=Cc2ccccc2C1=O	78.4*	0.2	23.3	2.4	-4.9	0.3
Cn1c2ccccc2c2cnn(CC(=O)N3CCC4(CC3)OCCO4)c(=O)c21	-1.1	1	-6.9	1.1	2.2	0.5
CCCCn1c(NC(=O)c2ccco2)c(C(=O)OCC)c2nc3ccccc3nc21	66.1*	0.3	-14.1	1.9	4.9	0.4
CC1=C(C(=O)N2CCC3(CC2)OCCO3)C2(CCC(C)CC2)OC1=O (configuration not stated)	4.8	1	-11.5	0.9	-3.8	0.5
Cc1ccc(-c2nc(N3CCOCC3)s[n+]2-c2ccccc2)cc1	11.8	0.9	38.0*	5.1	0.3	0.9
CCCCOc1nc2ccccc2c(=O)n1-c1ccccc1	-5.1	1.1	-7.8	-0.2	0.4	0.1
CN(C)CC#CCn1c2ccccc2c2ccccc21	.	.	2.2	.	.	.
Oc1cc2c(cc1O)[C@H]1c3ccccc3CN[C@@H]1CC2	64.6*	0.4	-2.9	-0.2	3.0	.
CN[C@@H]1C[C@@H](c2ccc(Cl)c(Cl)c2)c2ccccc21	72.5*	0.3	1.2	-0.8	2.8	.
O=C(CSc1ccccc1)N1CCC2(CC1)OCCO2	8.0	0.9	-4.4	6.7	-4.6	0.5
O=C(c1cc(F)ccc1F)C1CCCN(Cc2cccc(Cl)c2)C1 (configuration not stated)	25.8	0.7	-8.8	0.8	-2.8	1.1
Cn1c(O)c(/C=C2\N=c3ccccc3=C2CCNC(=S)NC2CC2)c(=O)n(C)c1=O	.	.	38.7*	.	.	.
O=C1NC(=S)N(Cc2ccco2)C(=O)/C1=C\c1cccs1	90.1*	0.1	-97.0	-2.5	6.6	-0.8
